According to BindingDB's records for doi:10.1021/jm049620r (University of Florida, 2004):
Bridge positions count the residues as written; N and C are the ends. Peptide text beside a SMILES is read from it.

Target: Melanocyte-stimulating hormone receptor (Mus musculus, UniProt Q01727)
Experiment: Agonistic activity against mouse Melanocortin 1 Receptor
Method in brief: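 HEK-293 cells stably expressing the receptor (G418 selection), transiently transfected with a CRE/β-galactosidase reporter. Lysates read with ONPG at OD405 and normalized to protein content and forskolin (10^-4 M) response. EC50 from nonlinear least-squares fit, at least three independent experiments.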

Chain of Melanocyte-stimulating hormone receptor (Q01727 whole entry): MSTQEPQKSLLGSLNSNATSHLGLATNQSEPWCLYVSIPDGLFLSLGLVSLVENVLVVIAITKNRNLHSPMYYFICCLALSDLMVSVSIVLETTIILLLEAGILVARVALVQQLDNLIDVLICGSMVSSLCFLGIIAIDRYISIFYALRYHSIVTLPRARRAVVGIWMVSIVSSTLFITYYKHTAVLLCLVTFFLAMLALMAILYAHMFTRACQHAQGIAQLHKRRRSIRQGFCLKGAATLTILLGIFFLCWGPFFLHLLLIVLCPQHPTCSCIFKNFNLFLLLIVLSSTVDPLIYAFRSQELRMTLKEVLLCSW

SMILES: C[C@@H]1NC(=O)[C@H](CC(N)=O)NC(=O)[C@H](Cc2ccccc2)NC(=O)[C@H](Cc2ccccc2)NC(=O)[C@H](CCCNC(=N)N)NC(=O)[C@@H](NC(=O)[C@@H](N)Cc2ccc(O)cc2)CSSC[C@@H](C(=O)N[C@@H](Cc2ccc(O)cc2)C(N)=O)NC(=O)[C@H](Cc2ccccc2)NC1=O (H-YCRFFNAFCY-NH2; disulfide 2-9)
- EC50: 5.12 µM
